The results in this text go back to ChEMBL document CHEMBL4385644, “Phenylhydrazides as inhibitors of Leishmania amazonensis arginase and antileishmanial activity” (Bioorg Med Chem, 2019).

Broadly, the EC50 is the concentration at which the effect is half-maximal. As a reminder, the inhibition is the percentage by which the read-out fell short of the control. As usually defined, the IC50 is the point on the concentration scale where inhibition reaches its midpoint. By Ki is commonly meant the dissociation constant of the complex between target and ligand, obtained from inhibition or displacement.

The source made the active and inactive calls. The rule behind the calls is not given here.

The test system of test [1] is Leishmania amazonensis. Briefly: Antileishmanial activity against Leishmania amazonensis MHOM/BR/1973/M2269 promastigotes assessed as inhibition of parasite growth incubated for 72 hrs by MTT assay. The following applies: MHOM/BR/1973/M2269, 72 h. It is filed as functional, organism-based. In a few lines: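 MHOM/BR/1973/M2269 promastigotes grown to stationary phase in M199 with 10% FBS, 5 ppm hemin, streptomycin and penicillin; 5.0 × 10^5 cells exposed 72 h to compounds at 100 µM to 0.78 µM (amphotericin B control, 10 µM downward). Formazan dissolved in DMSO and read at 570 nm. EC50 from a normalized variable-slope sigmoidal fit; mean ± SEM.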

Test [2] has as its target Arginase (Leishmania amazonensis) (UniProt O96394). Briefly: Inhibition of recombinant Leishmania amazonensis arginase expressed in Escherichia coli assessed as reduction in urea production at 100 uM using L-arginine as substrate by Berthelot colorimetric method relative to control.
For test [3], the target named is T1, Arginase (Leishmania amazonensis, UniProt O96394). The test can be described thus: Inhibition of recombinant Leishmania amazonensis arginase expressed in Escherichia coli assessed as reduction in urea production using L-arginine as substrate by Berthelot colorimetric method relative to control. In short, it runs like this:
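Arginase overexpressed in E. coli and purified. Urea formed was measured colorimetrically by the Berthelot method. IC50 given as mean ± SEM.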

For test [4], the target named is Arginase (Leishmania amazonensis) (UniProt O96394). The test can be described thus: Mixed type inhibition of recombinant Leishmania amazonensis arginase expressed in Escherichia coli assessed as reduction in urea production by measuring dissociation constant for enzyme-substrate-inhibitor complex using L-arginine as substrate by Berthelot colorimetric method based Dixon/Cornish-Bowden plot analysis relative to control. In short, it runs like this:
(§1)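 Urea read by the Berthelot method. Ki and Kis taken from Dixon and Cornish-Bowden plots; Cornish-Bowden slopes compared statistically. Points are means of three independent experiments run in duplicate; constants given as mean ± SEM.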

For test [5], the target named is T1, Arginase. The test can be described thus: Competitive inhibition of recombinant Leishmania amazonensis arginase expressed in Escherichia coli assessed as reduction in urea production by measuring dissociation constant for enzyme-inhibitor complex using L-arginine as substrate by Berthelot colorimetric method based Dixon/Cornish-Bowden plot analysis relative to control. In short, it runs like this:
as §1

In test [6] the target is Arginase (Leishmania amazonensis) (UniProt O96394). Briefly: Ratio of Ki to Kis for inhibition of recombinant Leishmania amazonensis arginase expressed in Escherichia coli assessed as reduction in urea production using L-arginine as substrate by Berthelot colorimetric method based Dixon/Cornish-Bowden plot analysis relative to control.
For test [7], the system named is Leishmania amazonensis. Briefly: Antileishmanial activity against Leishmania amazonensis MHOM/BR/1973/M2269 promastigotes assessed as inhibition of parasite growth at 100 uM incubated for 72 hrs by MTT assay. It is filed as functional, organism-based. In a few lines: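 Single-concentration screen at 100 µM. Stationary-phase MHOM/BR/1973/M2269 promastigotes in supplemented M199, 5.0 × 10^5 cells, exposed 72 h. Formazan dissolved in DMSO and read at 570 nm.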

Turning to `CC(=O)Nc1ccccc1C(F)(F)C(=O)NNc1ccccn1`, the EC50 in test [1] is above 100 µM. Also, the inhibition in test [2] was 8%. In addition, in test [3] (read-out: IC50), the IC50 is above 100 µM.
For the compound `C[C@@H]1[C@H](O)[C@@H](C)/C=C/C=C/C=C/C=C/C=C/C=C/C=C/[C@H](O[C@@H]2O[C@H](C)[C@@H](O)[C@H](N)[C@@H]2O)C[C@@H]2O[C@](O)(C[C@@H](O)C[C@@H](O)[C@H](O)CC[C@@H](O)C[C@@H](O)CC(=O)O[C@H]1C)C[C@H](O)[C@H]2C(=O)O` [AMPHOTERICIN B], in test [1], the EC50 amounted to 0.33 µM. The IC50 result in test [3] is “Not Active”.
Consider `CC(=O)Nc1ccccc1C(F)(F)C(=O)NNc1ccc(C(F)(F)F)cc1`, for which the EC50 in test [1] was above 100 µM. Also, the inhibition in test [2] is above 70%. The IC50 in test [3] (read-out: IC50) worked out at 38 µM. Further, the Kis in test [4] was found to be 11 µM. Also, the Ki in test [5] was determined as 26 µM.
On the same counts, the results for `CC(=O)Nc1ccc(C)cc1C(F)(F)C(=O)NNc1ccccc1` are above 100 µM, above 70%, 12 µM, 26 µM and 1.3 µM.
For `CC(=O)Nc1ccccc1C(F)(F)C(=O)NCc1ccccc1`, the EC50 in test [1] was above 100 µM. Further, in test [2], the inhibition was above 70%. Further, in test [3] (read-out: IC50), the IC50 was found to be 37 µM. The Kis in test [4] was found to be 6.5 µM. For the same compound, the Ratio in test [6] turned out to be 5. In addition, in test [5], the Ki was found to be 32 µM.
For the compound `CC(=O)Nc1ccc(C)cc1C(F)(F)C(=O)NNc1ccccn1`, the EC50 in test [1] is above 100 µM. Also, the IC50 in test [3] (read-out: IC50) was above 100 µM.
Take `CC(=O)Nc1ccccc1C(F)(F)C(=O)NNc1ccccc1`: the EC50 in test [1] was determined as 12.7 µM. For the same compound, the inhibition in test [2] was above 70%. Also, the IC50 in test [3] (read-out: IC50) came out at 12 µM. Also, the “growth inhibition (GI)” value in test [7] was “Active”. Moreover, the inhibition constant Ki in test [5] stood at 5.1 µM.
Regarding `CC(=O)Nc1ccccc1C(F)(F)C(=O)Nc1ccccc1`, the inhibition result in test [2] was “inactive”. The IC50 result in test [3] was “Not Active”.
Take `CC(=O)Nc1ccc(C)cc1C(F)(F)C(=O)NC(C)C`: the inhibition result in test [2] is “inactive”. Besides, the IC50 entry in test [3] is recorded as “Not Active”.
As for `CC(=O)Nc1ccccc1C(F)(F)C(=O)Nc1ccc(Cl)cc1`, the inhibition entry in test [2] was “inactive”. Moreover, the half-inhibitory concentration (IC50) entry in test [3] was “Not Active”.
